Consider 14 compounds from ChEMBL document CHEMBL1649381, “Domino approach to 2-aroyltrimethoxyindoles as novel heterocyclic combretastatin A4 analogues” (Eur J Med Chem, 2011).

Test [1] can be described thus: Inhibition of tubulin polymerization by DAPI fluorescent assay. The method in brief: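 Tubulin (97% pure, 1 mg/ml final) in PME buffer (100 mM PIPES, 1 mM MgSO4, 2 mM EGTA) with DAPI and graded compound, colchicine as internal control. Preincubated 45 min at room temperature, then polymerization started by adding 1 mM GTP. Run 2 h at 37 °C with fluorescence excitation at 360 nm. IC50 taken from a semi-log plot of % inhibition against concentration.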

The next test has as its system B16. In words: Cytotoxicity against mouse B16 cells assessed as reduction in cell viability after 48 hrs by MTT assay. Format: functional, cell-based. The settings on record: B16, 48 h. The method, boiled down: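 B16 cells kept in DMEM with 2 mM L-glutamine, 10% FBS, penicillin/streptomycin at 37 °C, 5% CO2. After 48 h exposure, MTT was read at 562 nm with background subtracted. IC50 is the mean of three independent experiments.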
In general terms: Formazan colour is commonly taken as a measure of viable cells.

The test system of a further test is HCT-15. In words: Antiproliferative activity against human HCT15 cells after 72 hrs by MTS assay. Format: functional, cell-based. As to conditions: HCT-15, 72 h. The method, boiled down: (§1)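 Cells grown in RPMI 1640 with 10% fetal calf serum, streptomycin and fungizone at 37 °C, 5% CO2. MTS reagent was added for 2 h and absorbance read at 490. IC50 is the concentration giving 50% growth inhibition.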

For a further test, the system named is HT-29. In words: Antiproliferative activity against human HT-29 cells after 72 hrs by MTS assay. Format: functional, cell-based. As to conditions: HT-29, 72 h. The method, boiled down: as §1
A further test concerns HCT-116. Nature of the test: Antiproliferative activity against human HCT116 cells after 72 hrs by MTS assay. As to conditions: HCT-116, 72 h. Format: functional, cell-based. The method, boiled down: as §1

`COc1cc2[nH]c(C(=O)c3ccccc3)cc2c(OC)c1OC`: the IC50 was over 20 µM in test [1] and 45 µM in the test with B16.
Take `COc1ccc(C(=O)c2cc3c(OC)c(OC)c(OC)cc3[nH]2)cc1`: the IC50 in test [1] was 9 µM; in the test with HCT-15 it was 0.45 µM; in the test with HT-29 it was 1.24 µM; in the test on B16, over 50 µM; in the test on HCT-116, 4.2 µM.
Regarding `COc1ccc(C(=O)c2cc3c(OC)c(OC)c(OC)cc3[nH]2)cc1F`, the IC50 was over 20 µM in test [1] and 16 µM in the test on B16.
As for `COc1cc2[nH]c(C(=O)c3ccc(C)cc3)cc2c(OC)c1OC`, the IC50 in test [1] was 4 µM; in the test on HCT-15, 0.61 µM; in the test with HT-29, 1.09 µM; with B16, 10 µM; with HCT-116, 2.8 µM.
Taken in the same sequence, the figures for `COc1cc2[nH]c(C(=O)c3ccc(C)c(N)c3)cc2c(OC)c1OC` were 10 µM, 0.32 µM, 0.99 µM, 36 µM and 2 µM.
On to `COc1ccc(C(=O)c2cc3c(OC)c(OC)c(OC)cc3[nH]2)cn1`, for which the IC50 is 15 µM in test [1] and over 50 µM in the test on B16.
Taken in the same sequence, the figures for `COc1cc2[nH]c(C(=O)/C=C/c3ccccc3)cc2c(OC)c1OC` were over 20 µM and 16 µM.
As for `COc1cc2cc(C(=O)c3ccccc3)[nH]c2c(OC)c1OC`, the IC50 in test [1] is 9 µM; with HCT-15 it was over 50 µM; in the test on HT-29, over 50 µM; in the test on B16 it was over 50 µM; in the test with HCT-116 it was over 50 µM.
On to `COc1ccc(C(=O)c2cc3cc(OC)c(OC)c(OC)c3[nH]2)cc1`, for which the IC50 in test [1] is 12 µM; in the test with B16, over 50 µM.
Taken in the same sequence, the figures for `COc1ccc(C(=O)c2cc3cc(OC)c(OC)c(OC)c3[nH]2)cc1F` were 20 µM and over 50 µM.
Take `COc1cc2cc(C(=O)c3ccc(C)cc3)[nH]c2c(OC)c1OC`: the IC50 in test [1] is over 20 µM; in the test with HCT-15 it was over 50 µM; in the test with HT-29 it was over 50 µM; in the test on B16, 10 µM; in the test with HCT-116, over 50 µM.
For the compound `COc1ccc(C(=O)c2cc3cc(OC)c(OC)c(OC)c3[nH]2)cn1`, the IC50 in test [1] was 18 µM; with B16, over 50 µM.
Taken in the same sequence, the figures for `COc1cc2cc(C(=O)/C=C/c3ccccc3)[nH]c2c(OC)c1OC` were 18 µM and 33 µM.
Turning to `COc1ccc(/C=C\c2cc(OC)c(OC)c(OC)c2)cc1O` [COMBRETASTATIN A4], the IC50 amounted to 0.27 µM in test [1]; 0.001 µM with HCT-15; 0.013 µM in the test on HT-29; 0.005 µM in the test with B16; 0.001 µM in the test with HCT-116.

The IC50 is the concentration needed to halve the response being measured.
